Measured values from different studies.
Lines come from different studies, so protocols differ.
Effect on: enzyme activity
Action: inhibitor
ABL1: Tyrosine-protein kinase ABL1 (ABL1, Homo sapiens, UniProt P00519)
ABL1 G250E: Tyrosine-protein kinase ABL1 (ABL1, Homo sapiens, UniProt P00519, G250E)
ABL1 E255K: Tyrosine-protein kinase ABL1 (ABL1, Homo sapiens, UniProt P00519, E255K)

| SMILES | target | technique | concentration | inhibition [%] |
| --- | --- | --- | --- | --- |
| CNCc1ccc(-c2cc(-c3nc(-c4ccc(S(=O)(=O)C(C)C)cc4)cnc3N)on2)cc1 | ABL1 |  | 2 µM | 34 |
| COc1cc2ncnc(Nc3ccc(Oc4ccccc4)c(C)c3C)c2cc1OC | ABL1 G250E |  | 1 µM | 4 |
| CS(=O)(=O)Nc1cccc(-c2csc(NC(=O)CSc3nc4nccnc4c(=O)n3CCc3ccccc3)n2)c1 | Tyrosine-protein kinase ABL1 (ABL1, Homo sapiens, UniProt P00519, T315I) |  | 10 µM | -2 |
| CCCS(=O)(=O)Nc1ccc(F)c(C(=O)c2c[nH]c3ncc(-c4ccc(Cl)cc4)cc23)c1F | ABL1 |  | 1 µM | < 20 |
| COc1cc(-c2cc(-c3ccc(N4CCNCC4)cc3)cnc2N)cc(OC)c1OC | Tyrosine-protein kinase ABL1 (ABL1, Homo sapiens, UniProt P00519, Y253F) |  | 0.1 µM | 83 |
| CN(C)C1CCN(CC#Cc2nn(C3CCCC3)c3nc(NCc4ccccc4)ncc23)C1 (centres unmarked) | ABL1 | FRET | 1 µM | 6 |
| COc1cc2ncnc(Nc3ccc(Oc4ccccc4)cc3C)c2cc1OC | ABL1 G250E |  | 1 µM | 14 |
| CSc1nc(C)c(-c2ccnc(Nc3ccc(N4CCOCC4)cc3)c2)[nH]1 | ABL1 |  | 10 µM | 19.3 |
| COc1cc2nccc(Oc3ccc(NC(=O)c4c5n(n(-c6ccc(F)cc6)c4=O)CCCC5)cc3)c2cc1OC | ABL1 |  | 0.1 µM | 26 |
| C=CC(=O)Nc1cc(Nc2nccc(Nc3cc(Cl)c(F)cc3C(C)(C)O)n2)c(OC)cc1N1CC[C@@H](N(C)C)C1 | ABL1 |  | 1 µM | 6 |
| CC/C(=N\NC(=O)NCc1cccc(O)c1)c1ccc(O)c(C)c1O | ABL1 E255K |  | 0.1 µM | -3.4 |
| O=C(CSc1nc2nccnc2c(=O)n1CCc1ccccc1)Nc1nccs1 | ABL1 E255K |  | 10 µM | -1 |
| CNC(=O)c1cc2c(Oc3ccc(NC(=O)C4(C(=O)Nc5ccc(F)cc5)CC4)cc3)ccnc2cc1OC | ABL1 | radiometric | 1 µM | 70 |
| CNc1cccc2cc(C(=O)Nc3ccc(C(=O)O)cc3)c(=O)[nH]c12 | Tyrosine-protein kinase ABL1 (ABL1, Homo sapiens, UniProt P00519, H396P) |  | 10 µM | 1.9 |
